Experiment [1] concerns the target T1, purified human IDO (Homo sapiens, UniProt P14902). The experiment in a line: IDO assay. Format: biochemical. Particulars: for inhibition at 100 µM: read-out: IDO inhibition at 100 μM (%). The method, boiled down:
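Test compound, serially diluted in DMSO, mixed with 1 μg purified human IDO in 50 mM potassium phosphate, pH 6.5. Ascorbic acid, methylene blue, catalase and 200 μM L-tryptophan added; 1 h at 37°C. Stopped with 30% TCA, 15 min at 65°C, then centrifuged. Supernatant mixed 1:1 with Ehrlich's reagent at RT; kynurenine read at 480 nm. Screened at 100 μM; IC50 from lower concentrations; menadione as positive control; at least triplicate.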

For experiment [2], the target named is T1, purified human IDO. Description: Determination of inhibition pattern of IDO inhibitors. Format: biochemical. The method, boiled down: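 Same kynurenine assay with purified human IDO (37°C, 1 h, Ehrlich's reagent, A480), run at five L-tryptophan concentrations crossed with four inhibitor concentrations, including zero. Mode of inhibition was taken from Lineweaver-Burk plots. Ki was calculated from the y-intercept, (1 + [I]/Ki)/Vmax. Independent measurements, at least triplicate.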

T1 sequence (P14902 whole entry): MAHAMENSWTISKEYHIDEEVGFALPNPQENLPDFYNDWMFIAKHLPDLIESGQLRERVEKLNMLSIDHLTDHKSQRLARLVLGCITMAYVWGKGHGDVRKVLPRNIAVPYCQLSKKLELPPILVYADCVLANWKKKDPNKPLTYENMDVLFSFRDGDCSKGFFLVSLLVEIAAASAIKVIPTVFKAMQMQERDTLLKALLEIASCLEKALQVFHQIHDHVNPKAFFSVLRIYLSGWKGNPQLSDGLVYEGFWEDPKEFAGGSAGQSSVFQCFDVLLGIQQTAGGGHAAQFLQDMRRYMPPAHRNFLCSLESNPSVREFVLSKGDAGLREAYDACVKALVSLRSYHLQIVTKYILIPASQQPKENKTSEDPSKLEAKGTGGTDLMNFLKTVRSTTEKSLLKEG

As to `Cc1cc(=O)c2c(CO)cc(O)cc2o1` [Compound 10, 7-hydroxy-5-(hydroxymethyl)-2-methylchromone], the inhibition at 100 µM at purified human IDO [1] amounted to 5.86 ± 3.08%. In the case of `Cc1cc(O)cc(O)c1` [Compound 11, 5-methylresorcinol], on purified human IDO [1], the inhibition at 100 µM was found to be 10.2 ± 1.75%. In the case of `O=C1c2cccc(O)c2C(=O)c2c(O)cc(CO)cc21` [Compound 1, aloe emodin], on purified human IDO [1], the IC50 stood at 46.5 ± 1.51 µM and the inhibition at 100 µM is 67.4 ± 2.53%. For the same compound, at purified human IDO [2], the Ki turned out to be 85.3 µM. In turn, `CC1=CC(=O)c2ccccc2C1=O` [Menadione, reference compound] returned an IC50 on purified human IDO [1] of 3.71 ± 1.26 µM.

As a reminder, the inhibition is the drop in the measured response relative to a control, in per cent. In general, IC50 refers to the concentration that gives 50% inhibition. Higher therefore signals a need for much substance. Broadly, the Ki is the equilibrium dissociation constant of an inhibitor or competing ligand from its target. A lower Ki goes with higher affinity.
